# According to ChEMBL document CHEMBL4196194, “De Novo Design of α-Helical Lipopeptides Targeting Viral Fusion Proteins: A Promising Strategy for Relatively Broad-Spectrum Antiviral Drug Discovery” (J Med Chem, 2018):
# Calls of active or inactive are those of the source. The calls are words filed in the database; no cut-off is given here. Where a SMILES comes first, the peptide text is derived from it. [ ]: non-standard residue; d: D form. The star is where a group is joined. Palmitoyl = CCCCCCCCCCCCCCCC(=O)*; βAla = NCCC(=O)O
# Experiments:
# Influenza A virus [1] = test: Inhibition of influenza A virus infected in MDCK cells assessed as inhibition of viral load treated with compound at 0 to 10 hrs post-infection by RT-qPCR method based time of addition assay; assay type: functional
# Outline: (§1)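 MDCK cells (2.0 × 10^5/well) washed with PBS, virus adsorbed (MOI 0.05) 60 min at 4 °C, washed, then compound present only during 0–10, 0–2, 2–5, 5–8 or 8–10 h postinfection; cultured in fresh medium to 10 h, total RNA extracted, viral load by absolute one-step RT-qPCR; triplicate, versus PBS control.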
# Influenza A virus [2] = test: Binding affinity to influenza A virus hemagglutinin 2 synthetic peptide N66 at 75 uM incubated for 30 mins by Coomassie blue R250 staining based native polyacrylamide gel electrophoresis method
# Outline: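 Equimolar mix with N66 (150 μM each) in sodium acetate/phosphate/NaCl pH 5.0, 30 min at 30 °C; neutralized with 200 mM Tris pH 8.5, diluted 1:1 in Tris-glycine sample buffer, run on 15% Tris-glycine gel, running buffer pH 8.8 (90 V then 150 V, 2.5 h); Coomassie R250 stain.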
# [3] = molecular target: Hemagglutinin (Influenza A virus (A/Puerto Rico/8/1934(H1N1))) (UniProt P03452); test: Inhibition of Influenza A virus (A/Puerto Rico/8/1934(H1N1)) Hemagglutinin 1-induced aggregation of chicken erythrocytes at 0.05 to 100 uM
# Sequence of Hemagglutinin (Influenza A virus (A/Puerto Rico/8/1934(H1N1))) (P03452 whole entry): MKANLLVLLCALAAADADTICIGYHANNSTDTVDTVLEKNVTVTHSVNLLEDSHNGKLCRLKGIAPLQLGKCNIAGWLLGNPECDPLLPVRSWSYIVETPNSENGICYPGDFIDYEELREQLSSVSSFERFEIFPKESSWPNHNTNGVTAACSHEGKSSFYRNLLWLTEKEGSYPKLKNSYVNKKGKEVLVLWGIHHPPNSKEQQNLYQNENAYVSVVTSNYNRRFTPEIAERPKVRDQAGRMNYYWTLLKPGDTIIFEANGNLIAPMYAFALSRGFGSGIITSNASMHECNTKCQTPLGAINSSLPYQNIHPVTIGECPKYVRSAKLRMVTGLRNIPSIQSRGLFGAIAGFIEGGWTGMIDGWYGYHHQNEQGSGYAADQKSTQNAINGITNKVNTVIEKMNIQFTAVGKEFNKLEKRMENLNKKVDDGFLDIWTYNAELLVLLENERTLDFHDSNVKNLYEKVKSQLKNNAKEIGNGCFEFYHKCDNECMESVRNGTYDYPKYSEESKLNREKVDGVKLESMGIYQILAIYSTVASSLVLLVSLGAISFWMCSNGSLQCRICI
# [4] = molecular target: Hemagglutinin (Influenza A virus (A/Puerto Rico/8/1934(H1N1))) (UniProt P03452); test: Inhibition of Influenza A virus (A/Puerto Rico/8/1934(H1N1)) Hemagglutinin 2-mediated hemolysis of chicken erythrocytes at acidic pH conditions
# [5] = Cytotoxicity in MDCK cells assessed as reduction in cell viability incubated for 72 hrs by cell-titer-Glo cell viability assay; assay type: cell-based, Canis lupus familiaris; details: dog
# [6] = Cmax in Sprague-Dawley rat at 5 mg/kg, iv administered as single dose by LC-MS/MS analysis; assay type: ADME, organism-based; parameters: dose 5 mg/kg, route intravenous; details: in vivo
# [7] = Half life in Sprague-Dawley rat at 5 mg/kg, iv administered as single dose by LC-MS/MS analysis; assay type: ADME, organism-based; details: in vivo
# Influenza A virus [8] = test: Binding affinity to influenza A virus hemagglutinin 2 synthetic peptide N66 assessed as changes in alpha-helical structures at 10 uM at pH 5 by CD spectroscopy
# Outline: (§2)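 Peptides at 10 μM final. HR1P incubated with test peptide 30 min at 25 °C in 10 mM phosphate, pH 7.4; N66 30 min at 30 °C in 10 mM sodium acetate/10 mM sodium phosphate/150 mM NaCl, pH 5.0; measured at 25 °C. Mean residue ellipticity; helicity from −33000 deg cm2 dmol−1 = 100%.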
# Influenza A virus [9] = test: Inhibition of influenza A virus infected in MDCK cells assessed as inhibition of viral load treated with compound at 0 to 2 hrs post-infection by RT-qPCR method based time of addition assay; assay type: functional; outline: as §1
# Influenza A virus [10] = test: Binding affinity to influenza A virus hemagglutinin 2 synthetic peptide N66 assessed as melting temperature at 10 uM at pH 5 by CD spectroscopy
# Outline: (§3)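 Thermal unfolding by CD at 222 nm, 10–90 °C at 2 °C/min. Samples held 10 μM peptide: for HR1P in 10 mM phosphate pH 7.4; for N66 in 10 mM sodium acetate with 10 mM sodium phosphate and 150 mM NaCl, pH 5.0.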
# Influenza A virus [11] = test: Antiviral activity against Influenza A virus (A/Puerto Rico/8/1934(H1N1)) infected in HEK293T cells assessed as inhibition of viral replicon activity incubated for 30 hrs by dual-Glo luciferase assay; assay type: functional, organism-based; details: HEK-293T
# Outline: (§4)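 HEK293T cells (2.5 × 10^4/well) transfected with plasmids for NP, PB1, PB2, PA plus p0LN-S-Luc firefly and pRL-SV40 Renilla reporters; serially diluted compound added 6 h post-transfection, luciferase read after 30 h by Dual-Glo. Activity = firefly/Renilla ratio; % inhibition normalized to positive and negative controls, curve-fitted; three independent measurements.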
# Influenza A virus [12] = test: Antiviral activity against influenza A virus assessed as inhibition of viral replicon activity up to 100 uM incubated for 30 hrs by firefly luciferase reporter gene assay; assay type: functional, organism-based; outline: as §4
# Influenza A virus [13] = test: Antiviral activity against influenza A virus Hong Kong/8/1968(H3N2) infected in HEK293T cells assessed as inhibition of viral replicon activity incubated for 30 hrs by dual-Glo luciferase assay; assay type: functional, organism-based; details: HEK-293T; outline: as §4
# Rattus norvegicus [14] = test: Volume of distribution at steady state in Sprague-Dawley rat at 5 mg/kg, iv administered as single dose by LC-MS/MS analysis; assay type: ADME, organism-based; details: in vivo
# [15] = test system: Middle East respiratory syndrome-related coronavirus; test: Binding affinity to MERS-CoV spike protein synthetic peptide HR1P assessed as melting temperature at 10 uM at pH 7.4 by CD spectroscopy; outline: as §3
# Influenza A virus [16] = test: Inhibition of influenza A virus infected in MDCK cells assessed as inhibition of viral load treated with compound at 8 to 10 hrs post-infection by RT-qPCR method based time of addition assay; assay type: functional, organism-based; outline: as §1
# Rattus norvegicus [17] = test: Clearance in Sprague-Dawley rat at 5 mg/kg, iv administered as single dose by LC-MS/MS analysis; assay type: ADME, organism-based; details: in vivo
# Influenza A virus [18] = test: Inhibition of influenza A virus infected in MDCK cells assessed as inhibition of viral load treated with compound at 2 to 5 hrs post-infection by RT-qPCR method based time of addition assay; assay type: functional, organism-based; outline: as §1
# Influenza B virus = test: Antiviral activity against Influenza B virus (B/Lee/40); assay type: functional, organism-based; details: B/Lee/1940
# [19] = Solubility in pure water at 2 mg by HPLC-UV method; assay type: physicochemical
# Influenza A virus [20] = details: Hong Kong/8/1968(H3N2), 0.1 to 1000 uM
# [21] = test system: Middle East respiratory syndrome-related coronavirus; test: Binding affinity to MERS-CoV spike protein synthetic peptide HR1P assessed as changes in alpha-helical structures at 10 uM at pH 7.4 by CD spectroscopy; outline: as §2
# [22] = Cytotoxicity in human TZM-bl cells; assay type: cell-based
# Influenza A virus [23] = details: A/Puerto Rico/8/1934(H1N1), 0.1 to 1000 uM
# Influenza A virus [24] = test: Inhibition of influenza A virus infected in MDCK cells assessed as inhibition of viral load treated with compound at 5 to 8 hrs post-infection by RT-qPCR method based time of addition assay; assay type: functional, organism-based; outline: as §1
# [25] = Inhibition of MERS-CoV spike protein-mediated cell-cell fusion in 293T/MERS/EGPF cells assessed as reduction in cell fusion incubated for 4 hrs by inverted fluorescence microscopy; assay type: cell-based, Middle East respiratory syndrome-related coronavirus
# Outline: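 Huh-7 cells expressing DPP4 plated 5 × 10^4/well, 5 h at 37 °C; serially diluted peptide added, then 293T cells carrying MERS-CoV S and EGFP (or EGFP-only control cells), 1 × 10^4/well. After 4 h coculture at 37 °C, fused and unfused effector cells counted by fluorescence microscopy.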
# [26] = test system: Middle East respiratory syndrome-related coronavirus; test: Antiviral activity against MERS-CoV pseudovirus infected in human HuH7 cells treated with 30 mins pre-treated pseudovirus/compopund mixture and measured after 48 hrs by luciferase reporter assay; assay type: functional, organism-based
# Outline: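 Serially diluted peptide premixed with MERS-CoV pseudovirus 30 min at 37 °C, then added to Huh-7 cells; medium replaced at 12 h postinfection and cells cultured a further 48 h at 37 °C before luciferase read-out.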
smiles,measurement,setting,value
CCCCCCCCCCCCCCCC(=O)NCCCC[C@H](NC(=O)CCNC(=O)[C@H](CCCCN)NC(=O)[C@H](CCCCN)NC(=O)[C@H](CCC(N)=O)NC(=O)[C@@H](NC(=O)[C@H](CCC(=O)O)NC(=O)[C@H](CCC(=O)O)NC(=O)[C@@H](NC(=O)[C@H](CCCCN)NC(=O)[C@H](CCCCN)NC(=O)[C@H](CCC(N)=O)NC(=O)[C@@H](NC(=O)[C@H](CCC(=O)O)NC(=O)[C@H](CCC(=O)O)NC(=O)[C@@H](NC(=O)[C@H](CCCCN)NC(=O)[C@H](CCCCN)NC(=O)[C@H](CCC(N)=O)NC(=O)[C@@H](NC(=O)[C@H](CCC(=O)O)NC(=O)[C@H](CCC(=O)O)NC(=O)[C@@H](NC(=O)[C@H](CCCCN)NC(=O)[C@H](CCCCN)NC(=O)[C@H](CCC(N)=O)NC(=O)[C@@H](NC(=O)[C@H](CCC(=O)O)NC(=O)[C@H](CCC(=O)O)NC(=O)[C@@H](NC(=O)[C@H](CCCCN)NC(=O)[C@H](CCCCN)NC(=O)[C@H](CCC(N)=O)NC(=O)[C@@H](NC(=O)[C@H](CCC(=O)O)NC(=O)[C@H](CCC(=O)O)NC(=O)[C@@H](NC(C)=O)[C@@H](C)CC)[C@@H](C)CC)[C@@H](C)CC)[C@@H](C)CC)[C@@H](C)CC)[C@@H](C)CC)[C@@H](C)CC)[C@@H](C)CC)[C@@H](C)CC)[C@@H](C)CC)C(N)=O (Ac-IEEIQKKIEEIQKKIEEIQKKIEEIQKKIEEIQKK[βAla]K(Palmitoyl)-NH2),inhibition (INH),Influenza A virus [1],60%
same,Activity,Influenza A virus [2],Active
same,inhibition,[3],inactive
same,inhibition,[4],Active
same,CC50 at 72 h,[5],> 100000 nM
same,Cmax,[6],97.6 µg/mL
same,half-life,[7],6.6 h
same,Activity,Influenza A virus [8],Active
same,inhibition (INH),Influenza A virus [9],60%
same,Tm,Influenza A virus [10],83.1 °C
same,EC50,Influenza A virus [11],1730 nM
same,inhibition,Influenza A virus [12],inactive
same,EC50,Influenza A virus [13],700 nM
same,Vdss,Rattus norvegicus [14],0.1978 L/kg
same,Tm,[15],> 90 °C
same,inhibition,Influenza A virus [16],inactive
same,CL,Rattus norvegicus [17],0.345 mL/min/kg
same,inhibition,Influenza A virus [18],inactive
same,EC50,Influenza B virus,1870 nM
same,solubility,[19],8870 µg/mL
same,inhibition,Influenza A virus [20],inactive
same,Activity,[21],Active
same,CC50,[22],> 100000 nM
same,inhibition,Influenza A virus [23],inactive
same,inhibition,Influenza A virus [24],inactive
same,EC50,[25],110 nM
same,Activity,[26],Active
